In ChEMBL document CHEMBL5370639, “Structure-Based Lead Optimization of Enterovirus D68 2A Protease Inhibitors” (J Med Chem, 2023):

Key:
enterovirus D68 = test: Antiviral activity against enterovirus D68 US/MO/14-18947 infected in human RD cells assessed as reduction in virus induced cytopathic effect by neutral red staining based CPE assay; assay type: functional, organism-based; details: Enterovirus D, US/MO/14-18947, RD
In short: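 RD cells seeded overnight to ~90% confluency, washed with PBS containing Mg/Ca, infected with virus in DMEM/2% FBS/30 mM MgCl2 for at least 1 h at 33 °C, then compound added. Cells stained with 66 μg/mL neutral red for 2 h; uptake read at 540 nm. EC50 from dose-response fit; mean ± SD of two independent experiments, three repeats each.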

[1] = Inhibition of Enterovirus D68 US/KY/14-18953 2A protease expressed in Escherichia coli BL21(DE3) using Dabcyl-KIRIVNT/GPGEGGE-Edans as substrate incubated for 2 hrs by FRET assay
[2] = Cytotoxicity against human RD cells assessed as reduction in cell viability by neutral red staining based CPE assay; assay type: toxicity; details: RD cells
In short: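 Uninfected RD cells, grown overnight to ~90% confluency, treated with compound under otherwise the same handling as the antiviral assay. Viability by neutral red uptake (66 μg/mL, 2 h, absorbance 540 nm). CC50 from best-fit dose-response curve; mean ± SD of two independent experiments, three repeats each.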

Row | Compound | IC50 [1] [nM] | EC50 (enterovirus D68) [nM] | CC50 [2] [nM]
1 | CC(C)C[C@H](NC(=O)[C@@H]1[C@H]2CCC[C@H]2CN1C(=O)[C@@H](NC(=O)CC12CC3CC(CC(C3)C1)C2)C(C)(C)C)C(=O)C(=O)NC1CC1 | 260 | 260 | 26300
2 | CC(C)(C)[C@H](NC(=O)CC12CC3CC(CC(C3)C1)C2)C(=O)N1C[C@@H]2CCC[C@@H]2[C@H]1C(=O)N[C@@H](Cc1ccc(F)cc1)C(=O)c1nc2ccccc2s1 | > 20000 | > 30000 | > 150000
3 | CC(C)(C)[C@H](NC(=O)NC12CC3CC(CC(C3)C1)C2)C(=O)N1C[C@@H]2CCC[C@@H]2[C@H]1C(=O)N[C@@H](Cc1ccc(F)cc1)C(=O)C(=O)NC1CC1 | 160 | 350 | 21300
4 | CCC[C@H](NC(=O)[C@@H]1[C@H]2CCC[C@H]2CN1C(=O)[C@@H](NC(C)=O)C(C)(C)C)C(=O)C(=O)NC1CC1 | 940 | 4650 | > 150000
5 | CC(C)(C)[C@H](NC(=O)CC12CC3CC(CC(C3)C1)C2)C(=O)N1C[C@@H]2CCC[C@@H]2[C@H]1C(=O)N[C@@H](Cc1ccc(F)cc1)C(=O)C(=O)NC1CC1 | 150 | 190 | 14100
6 | CCC[C@H](NC(=O)[C@@H]1[C@H]2CCC[C@H]2CN1C(=O)[C@@H](NC(=O)CC1CCC(F)(F)CC1)C(C)(C)C)C(=O)C(=O)NC1CC1 | 140 | 750 | > 50000
7 | CCC[C@H](NC(=O)[C@@H]1[C@H]2CCC[C@H]2CN1C(=O)[C@@H](NC(=O)[C@@H](NC(=O)OCc1ccccc1)C1CCCCC1)C(C)(C)C)C(=O)C(=O)NC1CC1 | 360 | 830 | > 150000
8 | CCC[C@H](NC(=O)[C@@H]1[C@H]2CCC[C@H]2CN1C(=O)[C@@H](NC(=O)NC12CC3CC(CC(C3)C1)C2)C(C)(C)C)C(=O)C(=O)NC1CC1 | 160 | 700 | 42200
9 | CCC[C@H](NC(=O)[C@@H]1[C@H]2CCC[C@H]2CN1C(=O)[C@@H](NC(=O)/C=C/c1ccccc1)C(C)(C)C)C(=O)C(=O)NC1CC1 | 760 | 3990 | > 150000

Second part, led by results:

Row | IC50 [1] [nM] | Compound | EC50 (enterovirus D68) [nM] | CC50 [2] [nM]
10 | 90 | CC(C)[C@H](NC(=O)[C@@H]1[C@H]2CCC[C@H]2CN1C(=O)[C@@H](NC(=O)CC12CC3CC(CC(C3)C1)C2)C(C)(C)C)C(=O)C(=O)NC1CC1 | 160 | > 150000
11 | 740 | CC(C)(C)[C@H](NC(=O)CC12CC3CC(CC(C3)C1)C2)C(=O)N1C[C@@H]2CCC[C@@H]2[C@H]1C(=O)NC1(C(=O)C(=O)NC2CC2)CCCCC1 | 1010 | > 150000
12 | 230 | CC(C)(C)[C@H](NC(=O)CC12CC3CC(CC(C3)C1)C2)C(=O)N1C[C@@H]2CCC[C@@H]2[C@H]1C(=O)N[C@H](C(=O)C(=O)NC1CC1)c1ccccc1 | 570 | 35800
13 | 120 | CC(C)(C)[C@H](NC(=O)CC12CC3CC(CC(C3)C1)C2)C(=O)N1C[C@@H]2CCC[C@@H]2[C@H]1C(=O)N[C@@H](Cc1ccsc1)C(=O)C(=O)NC1CC1 | 240 | 28200
14 | 120 | COC[C@H](NC(=O)[C@@H]1[C@H]2CCC[C@H]2CN1C(=O)[C@@H](NC(=O)CC12CC3CC(CC(C3)C1)C2)C(C)(C)C)C(=O)C(=O)NC1CC1 | 2290 | 23200
15 | 350 | CC(C)(C)[C@H](NC(=O)CC12CC3CC(CC(C3)C1)C2)C(=O)N1C[C@@H]2CCC[C@@H]2[C@H]1C(=O)N[C@H](C(=O)C(=O)NC1CC1)c1ccc(F)cc1 | 780 | 24100
